Assay results taken from ChEMBL document CHEMBL2331329, “Synthesis and biological evaluation of 2-(alkoxycarbonyl)-3-anilinobenzo[b]thiophenes and thieno[2,3-b]pyridines as new potent anticancer agents” (J Med Chem, 2013).
Calls of active or inactive are those of the source. No cut-off for these calls is given here.

Tests used:
[1] = tested on: Mus musculus; test: Toxicity in Balb/c mouse xenografted with mouse BNL 1ME A.7R.1 cells assessed as decrease in body weight at 5 mg/kg, ip; type: organism-based; parameters: dose 5 mg/kg, route intraperitoneal; details: in vivo
Method in brief: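 Male Balb/c mice, 8 weeks old, given 10^7 syngeneic BNL 1ME A.7R.1 hepatoma cells subcutaneously in the dorsal region in 200 μL PBS. Randomised to groups of five. Dosed intraperitoneally once daily for 7 days at 5 mg/kg in 0.9% NaCl with 5% PEG 400 and 0.5% Tween 80, against vehicle and CA-4P. Tumours measured daily by caliper, V = AB2/2; body weight recorded. Mean ± SEM.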

[2] = tested on: HeLa; test: Induction of apoptosis in human HeLa cells assessed as survivin phosphorylation on Thr32 after 24 to 48 hrs by Western Blot analysis; type: functional, cell-based
Method in brief: (§1)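 HeLa cells exposed to 10 or 100 nM for 24 or 48 h, washed in ice-cold PBS, lysed on ice 30 min, spun at 15000g at 4 °C. 20 μg protein run on 7.5–15% SDS–PAGE, blotted to PVDF, blocked overnight at 4 °C. Primary antibodies 2 h at room temperature, peroxidase secondary 60 min, ECL detection, β-actin reprobe as loading control.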

[3] = Cytotoxicity against mouse BNL 1ME A.7R.1 cells; type: functional, cell-based
[4] = tested on: HeLa; test: Induction of apoptosis in human HeLa cells assessed as phosphorylated Mcl-1 at 10 nM after 48 hrs by Western Blot analysis; type: functional, cell-based; method in brief: as §1
[5] = tested on: HeLa; test: Induction of apoptosis in human HeLa cells assessed as PARP cleavage at 10 nM after 24 hrs by Western Blot analysis; type: functional, cell-based; method in brief: as §1
[6] = tested on: HeLa; test: Induction of apoptosis in human HeLa cells assessed as Bcl-XL phosphorylation at 10 to 100 nM after 24 to 48 hrs by Western Blot analysis; type: functional, cell-based; method in brief: as §1
[7] = tested on: HeLa; test: Induction of apoptosis in human HeLa cells assessed as ROS production at 10 to 100 nM after 24 to 48 hrs by HE staining-based flow cytometry relative to control; type: functional, cell-based
Method in brief: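 HeLa cells treated 24 or 48 h, then stained with H2-DCFDA or hydroethidine. ROS read by flow cytometry against untreated control. Mean ± SEM of three independent experiments.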

[8] = tested on: HeLa; test: Induction of apoptosis in human HeLa cells assessed as mitochondrial membrane depolarization at 10 to 100 nM by JC-1 staining; type: functional, cell-based; details: TDE = time-dependent effect
Method in brief: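 HeLa cells treated 24 or 48 h, then stained with the potentiometric dye JC-1. Proportion of cells with depolarised mitochondria read by flow cytometry. Mean ± SEM of three independent experiments.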

[9] = tested on: HeLa; test: Induction of apoptosis in human HeLa cells assessed as early apoptotic cells at 10 to 100 nM by annexin V-FITC and propidium iodide staining-based flow cytometry; type: functional, cell-based; details: TDE = time-dependent effect
Method in brief: (§2)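 HeLa cells treated 24 or 48 h, then co-labelled with annexin-V–FITC and propidium iodide. Flow cytometry with 488 nm excitation and emission at 525 nm (FITC) and 585 nm (PI); early apoptotic cells counted as annexin-V+/PI−. Mean ± SEM of three independent experiments.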

[10] = tested on: HeLa; test: Induction of apoptosis in human HeLa cells assessed as early apoptotic cells after 24 to 48 hrs by annexin V-FITC/Propidium iodide staining-based flow cytometry; type: functional, cell-based; method in brief: as §2
[11] = tested on: HeLa; test: Cell cycle arrest in human HeLa cells assessed as variation in cyclin B expression at 10 to 100 nM after 24 to 48 hrs by Western Blot analysis; type: functional, cell-based; method in brief: as §1
[12] = tested on: HT-29; test: Cell cycle arrest in human HT-29 cells assessed as accumulation at G2/M phase at 20 nM after 24 hrs by propidium iodide staining-based flow cytometry; type: functional
Method in brief: (§3)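 Jurkat, HT-29 and HeLa cells in exponential growth (5 × 10^5 cells) treated 24 h at a range of concentrations. Fixed in ice-cold 70% ethanol, lysed with buffer containing RNase A and 0.1% Triton X-100, stained with propidium iodide. DNA content read by flow cytometry and the percentage of cells per cycle phase derived from DNA histograms.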

[13] = organism: Bos taurus; test: Displacement of [3H]colchicine from bovine brain tubulin at 5 uM after 20 mins by turbidimetric analysis
[14] = Inhibition of bovine brain tubulin polymerization after 20 mins by turbidimetric analysis; parameters: species or system Bos taurus
Method in brief: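 Bovine brain tubulin (10 μM) preincubated with varying compound concentrations in glutamate buffer at 30 °C, chilled to 0 °C, 0.4 mM GTP added, then warmed to 30 °C in a recording spectrophotometer.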

[15] = tested on: A549; test: Resistance index, ratio of IC50 for human A549-T12 cells to IC50 for human A549 cells; type: functional
Method in brief: (§4)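 Mean ± SE of at least three independent experiments. Resistance ratio = IC50 in resistant line/IC50 in nonresistant line.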

[16] = Cytotoxicity against human A549-T12 cells after 72 hrs by MTT assay; type: functional, cell-based; details: A549, 72 h; method in brief: as §4
[17] = tested on: CCRF-CEM; test: Resistance index, ratio of IC50 for human CEM/VBL100 cells to IC50 for human CEM cells; type: functional
Method in brief: (§5)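 MTT viability test: 8 × 10^3 cells per well settled 18 h at 37 °C, 5% CO2, then given fresh medium with compound (from 10 mM DMSO stocks, final DMSO ≤0.25%) for 72 h. […] CEMVbl-100 is a vinblastine-selected P-gp line; LoVoDoxo is grown in Ham's F12 with 0.1 μg/mL doxorubicin. Resistance index = resistant IC50/parental IC50.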

[18] = Cytotoxicity against human CEM/VBL100 cells after 72 hrs by MTT assay; type: functional, cell-based; details: CEM/VBL100, 72 h; method in brief: as §5
[19] = tested on: LoVo; test: Cytotoxicity against human LoVo cells after 72 hrs by MTT assay; type: functional, cell-based; method in brief: as §5
[20] = tested on: PBL; test: Cytotoxicity against human PBL cells after 72 hrs by MTT assay; type: cell-based
Method in brief: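 Peripheral blood lymphocytes from healthy donors isolated on a Lymphoprep gradient and rested overnight in RPMI-1640 with 10% FBS. Nonadherent cells at 5 × 10^5 cells/mL, with 2.5 μg/mL PHA for proliferating cultures or without it for resting ones. Compound exposure 72 h, viability by MTT. Mean ± SEM of three experiments.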

[21] = Cytotoxicity against human SEM cells after 72 hrs by MTT assay; type: functional, cell-based
Method in brief: (§6)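 Cells plated at 8 × 10^3 per well, 18 h at 37 °C, 5% CO2, then fresh medium with graded compound concentrations (DMSO ≤0.25%) for 72 h. Jurkat, SEM, HL-60 grown in RPMI-1640; A549, HeLa, HT-29, MCF-7 in DMEM; 10% FBS with penicillin/streptomycin. MTT viability read-out; IC50 vs 0.25% DMSO controls; mean ± SE of at least three independent experiments.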

[22] = tested on: Jurkat; test: Cytotoxicity against human Jurkat cells after 72 hrs by MTT assay; type: functional, cell-based; method in brief: as §6
[23] = tested on: HT-29; test: Ratio of Combretastatin A-4 IC50 to compound IC50 for human HT-29 cells; type: functional
[24] = tested on: HL-60; test: Ratio of Combretastatin A-4 IC50 to compound IC50 for human HL60 cells; type: functional
[25] = tested on: A549; test: Ratio of Combretastatin A-4 IC50 to compound IC50 for human A549 cells; type: functional
[26] = tested on: Jurkat; test: Cell cycle arrest in human Jurkat cells assessed as accumulation at G2/M phase at >20 nM after 24 hrs by propidium iodide staining-based flow cytometry; type: functional; method in brief: as §3

SMILES: COC(=O)c1sc2cc(OC)ccc2c1Nc1cc(OC)c(OC)c(OC)c1
- Activity [1]: Toxic
- Activity [2]: Active
- IC50 [3]: 2.1 nM
- Activity [4]: inactive
- Activity [5]: Active
- Activity [6]: Active
- Activity [7]: Active
- Activity [8]: tde
- Activity [9]: tde
- Activity [10]: Dose-dependent effect
- Activity [11]: inactive
- Activity [12]: Active
- inhibition [13]: 98%
- IC50 [14]: 880 nM
- Ratio IC50 [15]: 1.5
- IC50 [16]: 12.6 nM
- Ratio IC50 [17]: 0.4
- IC50 [18]: 1.3 nM
- IC50 [19]: 0.3 nM
- IC50 [20]: > 10000 nM
- IC50 [21]: 10.3 nM
- IC50 [22]: 1.7 nM
- Ratio IC50 [23]: 2
- Ratio IC50 [24]: 2
- Ratio IC50 [25]: 2
- Activity [26]: >80%
